Consider 167 variants from the RNAGym collection of RNA variant scans (doi:10.1126/science.aae0568).

This sample holds only a part of the variants without activity. Bounds are passed on as bounds.

B1: tRNA (parent)
chain: GUUCCGUUGGCGUAAUGGUAACGCGUCUCCCUCCUAAGGAGAAGACUGCGGGUUCGAGUCCCGUACGGAACG

The data set covers variants of B1. The data set can be described thus: yeast fitness relative to wild type (ratio to wild type); higher = fitter; tRNA-Arg(CCU), competitive growth, 37 C, YPD. In outline:
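A pool of Saccharomyces cerevisiae strains, each with a tRNA-Arg(CCU) gene variant at the native genomic locus, was competed in YPD at 37°C for 24 hours across six parallel replicates. The variants had been chemically synthesised at a 3% per-site mutation rate over 69 sites, and gene amplicons before and after competition were read by 100-nucleotide paired-end sequencing. Darwinian fitness relative to wild type rested on changes in genotype frequencies. Genotypes required ≥ 100 starting reads, and estimates < 0.5 were set to 0.5.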
G17C C22G C24A C62A: the yeast fitness was at most 0.5.

For G17C C29U A37C A69U, the yeast fitness is at most 0.5.

With G17C C24U C46G C62G, the yeast fitness was found to be 0.572.

Turning to G18A A40G C62A A65U C66U, the yeast fitness was at most 0.5.

For the variant G17C U28G G48A A69C, the yeast fitness was at most 0.5.

As to G17U C30A A43U C66U, the yeast fitness was at most 0.5.

Consider G17C U26C C46U A65C, for which the yeast fitness was at most 0.5.

For G18C G44A G63C A65C, the yeast fitness was at most 0.5.

In the case of G17C C24U C49U U59A, the yeast fitness came out at 0.533.

Regarding G18A A65C, the yeast fitness was determined as 0.759.

For G18A A20U C34U A36G, the yeast fitness is at most 0.5.

As for G18C G67A A69C, the yeast fitness was at most 0.5.

With G18C C29U C34U A36G G58C, the yeast fitness was at most 0.5.

Regarding G18A C33G U53A, the yeast fitness is at most 0.5.

As for G18C C34U, the yeast fitness was at most 0.5.

With G17C G38C A43C A69U, the yeast fitness was at most 0.5.

G18C C24G A45G C55G: the yeast fitness stood at 0.693.

Turning to G18A C30G C34G, the yeast fitness was at most 0.5.

For G18C A57U, the yeast fitness worked out at 0.555.

Regarding G18A G39U G48A C61G, the yeast fitness was at most 0.5.

Consider G17C C22G C24A C62A C66U, for which the yeast fitness is at most 0.5.

With G18A G23C C30G A36U, the yeast fitness was at most 0.5.

Take G18C C30U U32A C34G A45C U47G A57G: the yeast fitness worked out at 0.688.

Turning to G18A A21C C33G A37U U64G, the yeast fitness is at most 0.5.

Regarding G18C C24U C66U, the yeast fitness was at most 0.5.

Regarding G17C G25A C49A A69U, the yeast fitness was at most 0.5.

In the case of G18C C62A C66A, the yeast fitness was at most 0.5.

With G18C G23A G25C U35C A37G A43C C55G G68A, the yeast fitness was at most 0.5.

In the case of G18C C29U C30U A37G C49U G67A, the yeast fitness was at most 0.5.

As for G17C U35A C61U, the yeast fitness is at most 0.5.

Consider G18C C22G G56A, for which the yeast fitness was determined as 0.568.

G18A C27U C46A: the yeast fitness worked out at 0.528.

As for G18A C22G C24G, the yeast fitness is at most 0.5.

For G18A A21U U32A C62G A65G, the yeast fitness is at most 0.5.

On to G18C C24A A36U, for which the yeast fitness is at most 0.5.

As for G18C U26A, the yeast fitness amounted to 0.609.

G18C G50A: the yeast fitness worked out at 0.609.

For the variant G18A C24U G56A, the yeast fitness amounted to 0.674.

As to G18C A21U U26C G51C, the yeast fitness turned out to be 0.739.

For the variant G18A U26C, the yeast fitness was determined as 0.648.

As to G17C G41A, the yeast fitness was 0.615.

Consider G17C U19A C49G A69G, for which the yeast fitness is at most 0.5.

With G17C C46G G68A, the yeast fitness is at most 0.5.

On to G17C G18C G44C U59A, for which the yeast fitness was at most 0.5.

Take G17C C62G: the yeast fitness came to 0.57.

As to G18C C60A, the yeast fitness was at most 0.5.

On to G18C C60U, for which the yeast fitness is at most 0.5.

As for G18A C55A C62G, the yeast fitness is at most 0.5.

As for G18A C30U A40G G68C, the yeast fitness is at most 0.5.

As for G18A C31G, the yeast fitness is 0.666.

As for G18A C31U, the yeast fitness worked out at 0.663.

Turning to G18C C31G G44C G48C C66U, the yeast fitness was at most 0.5.

Regarding G18C G52C C60U, the yeast fitness was determined as 0.591.

On to G18A C22U C24G, for which the yeast fitness is at most 0.5.

For G18C C24G U35C G50C C55G G67C, the yeast fitness was at most 0.5.

As for G17U C46A, the yeast fitness amounted to 0.785.

On to G18C G41C C62G, for which the yeast fitness is at most 0.5.

On to G18A C34G C46A C62U A69C, for which the yeast fitness was at most 0.5.

For the variant G18A A21U A37U A42U C46A G58C U64A, the yeast fitness was at most 0.5.

With G18C C29U C34U, the yeast fitness is at most 0.5.

For the variant G18A C24G G56A C66U, the yeast fitness was at most 0.5.

For the variant G17C C27U A65C, the yeast fitness is 0.54.

As to G18A A70G, the yeast fitness was found to be 0.646.

Take G18A A70C: the yeast fitness turned out to be 0.74.

For G18A G25C C49U, the yeast fitness turned out to be 0.74.

For G18A C31A C60A, the yeast fitness was at most 0.5.

In the case of G17C G48A, the yeast fitness came out at 0.685.

Consider G18A C31A A43G G50A A57U, for which the yeast fitness was determined as 0.572.

For G18C C62G G67U, the yeast fitness was at most 0.5.

For G18C G44A, the yeast fitness came to 0.604.

Take G17C G23U U28A C31G A65G: the yeast fitness is at most 0.5.

Turning to G17C C27G U28C A65U, the yeast fitness was at most 0.5.

For G18A G25A A70G, the yeast fitness came out at 0.54.

As to G17U A37U, the yeast fitness is at most 0.5.

Take G18A C27U G39A C60A: the yeast fitness is at most 0.5.

In the case of G17C U19A C30U A36G A70G, the yeast fitness is at most 0.5.

G18C G68C: the yeast fitness came to 0.556.

As to G18A U19A C27U G67A, the yeast fitness is at most 0.5.

For G18C A42U G48C G68C A69U, the yeast fitness was at most 0.5.

On to G18A A37G, for which the yeast fitness is 0.547.

Consider G18A C29A C49U, for which the yeast fitness was at most 0.5.

Regarding G18A A36C, the yeast fitness is 0.503.

In the case of G18C C29U C30U C49U G67A, the yeast fitness was at most 0.5.

Take G18A U47C C62A: the yeast fitness is at most 0.5.

With G17C A37U A69C, the yeast fitness was at most 0.5.

Take G18A U54C: the yeast fitness stood at 0.646.

As for G18A A21C U32G, the yeast fitness was found to be 0.614.

In the case of G18C A42U G48C U64C, the yeast fitness was at most 0.5.

On to G18A C24G C66U, for which the yeast fitness was at most 0.5.

Turning to G17C C61G C66U, the yeast fitness is at most 0.5.

With G17C A43C G51A, the yeast fitness is at most 0.5.

As to G18C A57U G67C, the yeast fitness was at most 0.5.

In the case of G18C C31G G44C, the yeast fitness came to 0.658.

As for G18A C30U C60G, the yeast fitness is at most 0.5.

Consider G18A U26G A42U A65G C66G G68A, for which the yeast fitness was at most 0.5.

For G17C U47G, the yeast fitness is at most 0.5.

On to G18A C34A, for which the yeast fitness was at most 0.5.

On to G18A C22G C31U, for which the yeast fitness was determined as 0.682.

As for G18C C24G C46A G56C G58A, the yeast fitness was at most 0.5.

In the case of G18A A36G A42U, the yeast fitness is 0.691.

Turning to G17C U35G, the yeast fitness was found to be 0.554.

G18A U32C A70G: the yeast fitness was 0.599.

On to G18C C34G A45C C66U, for which the yeast fitness came out at 0.775.

On to G17C G58C C62U, for which the yeast fitness was at most 0.5.

G17U: the yeast fitness was 0.851.

As for G17C C46A A65C, the yeast fitness is at most 0.5.

As to G17C U53A C60A G67A, the yeast fitness was at most 0.5.

As to G17C A40G A42C A45U U54C, the yeast fitness was at most 0.5.

As to G18A C22U C30U C33U A45C, the yeast fitness is at most 0.5.

With G17C C46U G68A, the yeast fitness is at most 0.5.

For G17C U28G C29U A37C A65C, the yeast fitness was at most 0.5.

Turning to G18A C33A G44A U64C, the yeast fitness is at most 0.5.

Take G17C A42C C66U: the yeast fitness was at most 0.5.

On to G18C C34U A69C, for which the yeast fitness was at most 0.5.

Consider G18A C30U A45C G52C, for which the yeast fitness is at most 0.5.

For G18C A65G, the yeast fitness worked out at 0.62.

As to G17C U35C C60U, the yeast fitness is at most 0.5.

With G17U A57G A69C, the yeast fitness is at most 0.5.

As to G18A U47C, the yeast fitness was 0.728.

For the variant G17C C22G C24A C62A A70C, the yeast fitness stood at 0.57.

With G17C G50C, the yeast fitness was determined as 0.536.

With G18A C31A G44A, the yeast fitness was found to be 0.534.

For G18A A21U C49A C60G A70U, the yeast fitness was at most 0.5.

Consider G18A A37C C55U A57G, for which the yeast fitness is at most 0.5.

Consider G18A A21C G23U U32A A42U G48C U64A, for which the yeast fitness worked out at 0.529.

Consider G18C G23A G25C A37G A43C C55G C62G, for which the yeast fitness is at most 0.5.

In the case of G18C A20C C22U C31U C61U, the yeast fitness was at most 0.5.

Consider G17C C22G G52A, for which the yeast fitness was at most 0.5.

On to G17C U28A C34G G38A G51A, for which the yeast fitness amounted to 0.512.

As for G18A U47C A57U, the yeast fitness is at most 0.5.

On to G18A U19G C60U A69C, for which the yeast fitness was at most 0.5.

For the variant G17C U47G G67A A69U, the yeast fitness amounted to 0.55.

G18C G50A C62A: the yeast fitness is at most 0.5.

For the variant G18A C29U C31A, the yeast fitness is 0.575.

G18C G23A G25C A37G A43C U54C C55G G68A: the yeast fitness was at most 0.5.

On to G18C G25C U28G A42G, for which the yeast fitness is at most 0.5.

Turning to G18C G25C U47C, the yeast fitness is at most 0.5.

Consider G18A A37U U47A C62U, for which the yeast fitness was at most 0.5.

Take G18C C22G G38A: the yeast fitness is at most 0.5.

On to G18A U19C C27G C61A U64G, for which the yeast fitness was at most 0.5.

Regarding G17U G25A U28G G58A C66G, the yeast fitness was at most 0.5.

Consider G17C U54A G56C, for which the yeast fitness was at most 0.5.

On to G18A U19C A43U U59A, for which the yeast fitness was found to be 0.538.

With G17C C24G U28A C30U A65U, the yeast fitness is at most 0.5.

For G18A U19C, the yeast fitness amounted to 0.79.

As to G18A G25A C46U C55A, the yeast fitness is at most 0.5.

For the variant G17C C22G C55G C60A, the yeast fitness was at most 0.5.

In the case of G18A G23A C33A U64C, the yeast fitness turned out to be 0.789.

On to G18A G25A C29G C34A, for which the yeast fitness was at most 0.5.

As for G17C U53A, the yeast fitness is 0.583.

Consider G18C C31G C55G A57C, for which the yeast fitness was at most 0.5.

As for G17C C29U, the yeast fitness was determined as 0.545.

G18A A20G: the yeast fitness was determined as 0.613.

Turning to G18A A20U, the yeast fitness was found to be 0.721.

As to G18A C29U U35A A70U, the yeast fitness was at most 0.5.

Turning to G18A U59A, the yeast fitness was found to be 0.76.

With G18A C24A C62U, the yeast fitness is 0.536.

For the variant G18C C61A, the yeast fitness was determined as 0.627.

For G18A A21C C30U, the yeast fitness was at most 0.5.

For the variant G17C C29U A37C A65C, the yeast fitness was found to be 0.555.

As to G18A U32C A69C, the yeast fitness is 0.549.

With G18A A40G A70C, the yeast fitness is at most 0.5.

On to G18C C30G U32C A69U, for which the yeast fitness was at most 0.5.

Consider G18C A42U U54A G58C, for which the yeast fitness turned out to be 0.574.

Consider G17C C24A A45C G52A, for which the yeast fitness was at most 0.5.

Consider G17C C34U C61U, for which the yeast fitness turned out to be 0.55.

As for G18C C24U C30G, the yeast fitness was at most 0.5.
